The values that follow come from the EternaBench riboswitch data.

The subject of the data set is MS2 coat protein. Put plainly: apparent Kd, MS2 coat protein; higher = weaker binding; RNA-MaP array; FMN 200 µM where present. The essentials: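 Stalled E. coli RNA polymerase produced the designs on Illumina sequencing-chip clusters. SNAP-549-labelled MS2 coat protein was added from 0.7 or 1.5 nM, doubling to 3 µM, without and then with constant ligand, in 100 mM Tris-HCl pH 7.5, 80 mM KCl, 4 mM MgCl2, BSA, DTT, yeast tRNA and Tween-20. The apparent Kd is the median of filtered per-cluster fits of green signal normalised to red-channel RNA signal and control-cluster median Fmax.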

Setting [1] is: designed as: OFF switch for flavin mononucleotide, no ligand.
Setting [2] is: ligand present: flavin mononucleotide, designed as: OFF switch for flavin mononucleotide.
The mark [3] stands for this setting: designed as: ON switch for flavin mononucleotide, no ligand.
Setting [4] is: ligand present: flavin mononucleotide, designed as: ON switch for flavin mononucleotide.

For “UUAUACGUUGAGGAUAUGCGACUUUGUAUAGUUGUAGAAGGCGAUACAUGAGGAUCACCCAUGUUUAUGGGCAU”, the apparent Kd (as a rule, a dissociation constant that holds for the conditions of the assay) is, setting by setting: under setting [1], 0.323 µM; under setting [2], 0.554 µM.
On the same counts, the results for “CUCUUGUGAGGAUAUGCUGCUCGUCACGAAAGUGAUGAGUAGCAGAAGGCACAUGAGGAUCACCCAUGUAAAUA” are 0.0937 µM and 0.0217 µM.
On the same counts, the results for “UUAAAACAUGAGGAUCACCCAUGUGAGGAUAUGAGCCGACUGUCCUGUCGGCAUGUAGUCAGAAGGUGCAGGGU” are 0.0622 µM and 0.109 µM.
Turning to “GUGCACACUCGAGGAUAUCGGAGAGUUCUCCUUCGAGAAGGCGAUUCGUGCCGUGUUAUUCUGGACAUGAGGAUCACCCAUGUG”, the “apparent Kd” value by setting is: under setting [3], 0.0842 µM; under setting [4], 0.0324 µM.
For “CGAUAGGACAGAGGAUAUACACAUGAGGAUCACCCAUGUAAUUACAACUCAUGAGGAUCACCCAUGUAGAAGGCUGUCCUAUCG”, the “apparent Kd” value under setting [1] was 0.397 µM and the “apparent Kd” value under setting [2] is 0.43 µM.
“UAAACGUUCUAGAAGGUGCUUUUGUUAAACAAGCAAGGAUAUAGACAUGAGGAUCACCCAUGUCUUUGUGACAUCGACAUACUU”: the “apparent Kd” value under setting [1] came out at 0.00844 µM and the “apparent Kd” value under setting [2] worked out at 0.0112 µM.
For “AGACCGCUACGCCGGUUUGACGCACAGGAUAUGCGGUUACAUGAGGAUCACCCAUGUGGCCAUGAGUAGAAGGGUGGUUCGUCC”, the “apparent Kd” value under setting [3] is 0.0499 µM and the “apparent Kd” value under setting [4] is 0.0391 µM.
On to “GCACUGCGAGGAUAUACAUGAGGAUCACCCAUGUGUCGGCAGCGAUGCCAGUACAAAUGUAGAAGGCGCGUAAA”, for which the “apparent Kd” value under setting [1] is 0.026 µM and the “apparent Kd” value under setting [2] was determined as 0.114 µM.
For “UUCUUGGCAGGAUAUGCUCUCUUAGACAUGAGGAUCACCCAUGUGUUCAUUCUUUCUUUUGCAGAAGGGCCUUAAU” the same measures were 0.0565 µM and 0.0699 µM.
With “AACUGACGACAUCAGUUGCGUAGGCAGGAUAUACAUGAGGAUCACCCAUGUGCAUGAUGCUACGAGUAGAAGGGCCGAGGCGAU”, the “apparent Kd” value turned out to be 0.00677 µM under setting [1] and 0.0134 µM under setting [2].
Turning to “ACCAGGGAUUCAGGAUAUAUUAGCCGAGGCCGCGUAGAAGGGAAAUCCUGACAUGAGGAUCACCCAUGUCGACCCGCCUUCCAC”, the “apparent Kd” value came to 0.0227 µM under setting [3] and 0.0242 µM under setting [4].
On the same counts, the results for “UGUUGUUCCGCAGGAUAUGUAUUGGAUUACAAUACAGAAGGGCGAUAACAUGAGGAUCACCCAUGUGUGGACAAUAAGGAAGAG” are 0.708 µM and 0.0671 µM.
As for “UGACAUAUAUAGAAGGGUAGUAGGGUAUUACAUGAGGAUCACCCAUGUAUUAUAGGAUAUGUAUAAAGUUAUUAUUCAAGUAAA”, the “apparent Kd” value runs as follows: under setting [1], 0.0158 µM; under setting [2], 0.013 µM.
As to “CUUUUGUGAGGAUAUCAGUAGUAAAGAAAUAAAAUUACUACUGAGAAGGCACAUGAGGAUCACCCAUGUUCCUC”, the “apparent Kd” value reads like this: under setting [1], 0.0362 µM; under setting [2], 0.192 µM.
“UUAUAUAGUGUGAGGAUAUGCUGGUCCUUGGAUCAGCAGAAGGCACAUGAGGAUCACCCAUGUAGUUUAUUUUA”: the “apparent Kd” value amounted to 0.029 µM under setting [1] and 0.129 µM under setting [2].
Take “GCUUCACAUGAGGAUCACCCAUGUCUUCGGAGUCGAGGAUAUGGUCACUGUAAACAGUGGCCAGAAGGCGAGGAGC”: the “apparent Kd” value runs as follows: under setting [3], 0.0541 µM; under setting [4], 0.035 µM.
As to “AUAUAGUCAGGAUAUCGAAGUGAGUGUUGGUGGGUAAGGUACGAGAAGGGACAUGAGGAUCACCCAUGUAGGAA”, the “apparent Kd” value runs as follows: under setting [1], 0.0597 µM; under setting [2], 0.0441 µM.
As for “UGCUGUGGCAGAGGAUAUACUCUAAUAAUCCAUUGCAAAUAGCGAUGGACAUGAGGAUCACCCAUGUAGAAGGCUGUCACAGCA”, the “apparent Kd” value under setting [1] was determined as 0.0637 µM and the “apparent Kd” value under setting [2] was 0.137 µM.
For “CUUUAUGUUGAGGAUAUGCACCAGCUCACUGACGCAGAAGGCGACACAUGAGGAUCACCCAUGUCAGUUCGCGU” the same measures were 0.0176 µM and 0.0178 µM.
For the sequence “GGACGUCGGAUAAACAUGAGGAUCACCCAUGUAACUAGACAUGAGGAUAUGGAUUCUAAUUGGAUCCAGAAGGUAUCGACGUCC”, the “apparent Kd” value reads like this: under setting [3], 0.193 µM; under setting [4], 0.211 µM.
On the same counts, the results for “AGCUACGUUUCGUAGCAGUGUCAUCGAGAAGGCCUCAUAACAUGAGGAUCACCCAUGUUAGCAUGGGAGGAUAUCGAUGAUACA” are 0.0588 µM and 0.0242 µM.
“AGUAGGCAGUGAGGAUAUGUACUUGUAACGGUACAUGAGGAUCACCCAUGUGGUGGGAGUGGAGGACAGAAGGCACCGUUUGGG”: the “apparent Kd” value under setting [3] came out at 0.114 µM and the “apparent Kd” value under setting [4] amounted to 0.0666 µM.
For “AAAAAAAAAACUGAGGAUAUGAAAUAAUAGACAUGAGGAUCACCCAUGUUUUCGGUCGAAAAAAUGCAGAAGGCAGAAAAAAAAAA” the same measures were 0.0316 µM and 0.0291 µM.
As to “GCUUGUGAAGGAUAUACUGGCGACAUGCGCUCGACACGCGCACAUGAGGAUCACCCAUGUAGAAGGUCAAACAU”, the “apparent Kd” value is 0.0209 µM under setting [1] and 0.0213 µM under setting [2].
For the sequence “AAAAAUGGAGGAUAUACAUGAGGAUCACCCAUGUGUGGCUAUACUAUGUGCUCGUCAGGUAGAAGGCCAAAAAA”, the “apparent Kd” value by setting is: under setting [1], 0.0312 µM; under setting [2], 0.0592 µM.
For “AAACGCCAACAUGAGGAUCACCCAUGUUCUAGUUUAGGGUCGCAGGAUAUGACUUCGAAGCUUAGUCAGAAGGGUGAGUCCACA”, the “apparent Kd” value runs as follows: under setting [3], 0.0137 µM; under setting [4], 0.0112 µM.
Take “UUCGUGCAGCUUUGCUGUACGCGUACAUGAGGAUCACCCAUGUAGGAUAUGGUAGGCAUUGCUUACUAGAAGGAUAGUGUGAUC”: the “apparent Kd” value by setting is: under setting [1], 0.124 µM; under setting [2], 0.0322 µM.
Consider “GGUUCGGGAGGAUAUGUGUUUUUGGACAUGAGGAUCACCCAUGUUUUCAUGUUUUUUCCCACAGAAGGUUUGGGCC”, for which the “apparent Kd” value under setting [1] came to 0.0186 µM and the “apparent Kd” value under setting [2] was 0.0229 µM.
For “UAUAAUUAGUAGAAGGACGGAGAGUAAGAAGUCGUAGGAUAUACAUAAGACAUGAGGAUCACCCAUGUGUGUAUGUUGGGUAGG” the same measures were 0.00676 µM and 0.0067 µM.
Regarding “GGAGACCUCGCAGGAUAUGCUGGACUUUGUCCAGCAGAAGGGUGAAAACAUGAGGAUCACCCAUGUAUGGUCUCCAAAUUUAAU”, the “apparent Kd” value is, setting by setting: under setting [3], 1.06 µM; under setting [4], 0.0543 µM.
As for “UGUCGGAGCAGAGGAUAUUACAUGAGGAUCACCCAUGUAUGAACCAAUAGCUCGAAACAGCAAUGUAAGAAGGCUGCUCCGACA”, the “apparent Kd” value by setting is: under setting [1], 0.00638 µM; under setting [2], 0.0699 µM.
With “AUUUUACAUGAGGAUCACCCAUGUUUUGGCGGGUCAGGAUAUAGAUCGGAUGAGUUCUGUCUAGAAGGGACAUGUA”, the “apparent Kd” value reads like this: under setting [3], 0.0775 µM; under setting [4], 0.0716 µM.
Consider “GCACCAAGAGGAUAUACCGAGGUCAUCUACUUUGCAUAGCGACAUGAGGAUCACCCAUGUAGAAGGUUUGUCGU”, for which the “apparent Kd” value came to 0.0954 µM under setting [1] and 0.0806 µM under setting [2].
For “UGCCCUCUUAAGGAUAUAUUGGACGAGCGACCAAUAGAAGGUGGGACAUGAGGAUCACCCAUGUGCAGACAUCC” the same measures were 0.0232 µM and 0.0227 µM.
Regarding “UUUUCAUCAUCAGGAUAUUAACGUGGGCUACUUUAAGAAGGGAUAGUGGGAGAGGAUGUGAAACAUGAGGAUCACCCAUGUUGU”, the “apparent Kd” value under setting [3] came to 0.0142 µM and the “apparent Kd” value under setting [4] turned out to be 0.01 µM.
For “AUCAGCUCGUCAGGAUAUACGUCACUGCGUCAGCAGUGUGGUAAGAUCACAUGAGGAUCACCCAUGUAGAAGGGACGAGCGGAU”, the “apparent Kd” value by setting is: under setting [1], 0.0143 µM; under setting [2], 0.279 µM.
Turning to “AAAGUGUGAGGAUAUCCUGGGCUGGGCCGGGAGGUUCGGUUGGAGAAGGCACAUGAGGAUCACCCAUGUAACGG”, the “apparent Kd” value is 0.0627 µM under setting [1] and 0.0534 µM under setting [2].
“AUUGAGUGGUCAGGAUAUGUACGGCCUACCGCACAUGAGGAUCACCCAUGUCGCCAAGGAGGACGACAGAAGGGACAACGAAUG”: the “apparent Kd” value by setting is: under setting [3], 0.0435 µM; under setting [4], 0.00883 µM.
With “UGUGUGUUUGUGAGGAUAUGCGCGCGGAAAUGUGUGUAGAAGGCACAUGAGGAUCACCCAUGUAAGGGCGCGCG”, the “apparent Kd” value under setting [1] was 0.596 µM and the “apparent Kd” value under setting [2] worked out at 0.439 µM.
For “GCUUUCGCAUGAGGAUAUGCUCGAGUUUAGAGAGCAGAAGGCAUGUCAUAAGACAUGAGGAUCACCCAUGUAGUUAAAAUUGCA”, the “apparent Kd” value reads like this: under setting [3], 0.164 µM; under setting [4], 0.0107 µM.
In the case of “AAACAUGUCCGAGGAUAUCUGGAAACAUUUUCAAGAGAAGGCGGACAUGAGGAUCACCCAUGUCUCUCCUCAUCAAAUCCAAGU”, the “apparent Kd” value reads like this: under setting [1], 0.0214 µM; under setting [2], 0.148 µM.
For “GUGUAGAUAGGAUAUGCAAGAGUCUAGCGAAGCUAGAUUCUACAUGAGGAUCACCCAUGUAGAAGGGUCUACAC” the same measures were 0.0183 µM and 0.0161 µM.
As for “GAUUAUAAGUAAGGAUAUGUAUAUGAAACAUCUACAGAAGGUACAUGAGGAUCACCCAUGUUCUUGCAGCGUGACUCUGUGAUC”, the “apparent Kd” value runs as follows: under setting [1], 0.0636 µM; under setting [2], 0.13 µM.
For “UAAACAUGAGGAUCACCCAUGUAAAGAUCGGUAGUAGAGAGUGAGGAUAUACUAAAAUUUAUAGAGUAGAAGGCACUGGGUUCU”, the “apparent Kd” value under setting [3] was 0.0384 µM and the “apparent Kd” value under setting [4] was found to be 0.0286 µM.
As for “GUCAGCCCGUGAGGAUAUACAACACUGCUUCGGCAGUGUAUUAAGAUCACAUGAGGAUCACCCAUGUAGAAGGCACGAGCUGAU”, the “apparent Kd” value by setting is: under setting [1], 0.0131 µM; under setting [2], 0.266 µM.
On the same counts, the results for “AAUUCACAUGAGGAUCACCCAUGUCAGGAUAUGGUUUUAUUUUUUUCUUUUCUUGAUUCCAGAAGGGACAGCUA” are 0.108 µM and 0.0592 µM.
For “CGCUAGCGAAUAGUAAUAAAAGUACAGGAUAUGUUACAUGAGGAUCACCCAUGUAUUGGGUAAGAACAGAAGGGUACGCUAGCG” the same measures were 0.136 µM and 0.0978 µM.
With “ACGUGUCGUGUAGGAUAUGACACAGGAAACUGGUCAGAAGGACAUGAGGAUCACCCAUGUAAAAUGUUUAAGAAUGACGUAUGC”, the “apparent Kd” value was determined as 0.0493 µM under setting [1] and 0.0949 µM under setting [2].
